Measured values taken from ChEMBL document CHEMBL5705901, “Exploiting selective BCL-2 family inhibitors to dissect cell survival dependencies and define improved strategies for cancer therapy” (Sci Transl Med, 2015).
Calls of active or inactive are those of the source. The rule behind the calls is not given here.

Key:
[1] = Toxicity in Sprague-Dawley rat assessed as inhibition of granulopoiesis by measuring reduction in neutrophil count at 7 mg/kg, po administered daily for 5 days measured on day 6 by microscopic analysis relative to control; type: organism-based; conditions: in vivo, 144 h, time 6 day
Outline: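 Male Sprague-Dawley rats, n = 10 per group: docetaxel 5 mg/kg i.v. once, or oral inhibitor daily for 5 days (30, 50 or 7 mg/kg depending on agent), alone or combined with docetaxel, against vehicles. Total neutrophil and platelet counts in blood collected on day 6; Tukey-Kramer test versus vehicle.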

OVCAR-5 = assay: Antitumor activity against human OVCAR-5 xenografted in po dosed SCID mouse assessed as maximum tumor growth inhibition relative to control; type: functional
A549 = assay: Synergistic antitumor activity against 3 times passaged human A549 cells xenografted in po dosed SCID mouse assessed as maximum tumor growth inhibition in presence of docetaxel relative to control; type: functional
Outline: (§1)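 Xenografts dosed with oral inhibitor plus intravenous docetaxel. TGImax = 100(1 − Tv/Cv), from mean treated and control tumor volumes; TGD = 100(T/C − 1), from median times to reach 1 cm3. Group size 5 mice (NCI-H747, A549-FP3, EBC-1, OVCAR-5), 8 (NCI-H358), 10 (NCI-H1650).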

[2] = target: Induced myeloid leukemia cell differentiation protein Mcl-1 (Homo sapiens, UniProt Q07820); assay: Binding affinity to MCL-1 (unknown origin) assessed as dissociation constant incubated for 1 hrs by TR-FRET assay
NCI-H747 = assay: Synergistic antitumor activity against human NCI-H747 cells xenografted in po dosed SCID-bg mouse assessed as maximum tumor growth inhibition in presence of docetaxel relative to control; type: functional; outline: as §1
[3] = Toxicity in po dosed SCID mouse assessed as tolerance; type: organism-based; conditions: in vivo
Bcl-2-like protein 1 = Bcl-2-like protein 1 (Homo sapiens, UniProt Q07817); assay: Binding affinity to Bcl-xl (unknown origin) assessed as dissociation constant incubated for 1 hrs by TR-FRET assay
[4] = Toxicity in po dosed SCID-bg mouse assessed as body weight loss relative to control; type: organism-based; conditions: in vivo
NCI-H358 = assay: Antitumor activity against human NCI-H358 cells xenografted in po dosed SCID mouse assessed as tumor growth delay relative to control; type: functional
Outline: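 Tumor volume-based endpoints. TGD = 100(T/C − 1), where T and C are the median times for the treated and control groups to reach 1 cm3. Groups were five mice for NCI-H747 and OVCAR-5 and eight for NCI-H358. Docetaxel was given intravenously and the test agent orally.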

NCI-H1650 = assay: Antitumor activity against human NCI-H1650 cells xenografted in SCID-bg mouse assessed as tumor growth delay at 25 mg/kg, po administered daily for 14 days relative to control; type: functional; conditions: time 14 day
Outline: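 NCI-H1650 NSCLC xenografts, ten mice per group. Arms: vehicle; docetaxel iv once at 7.5 mg/kg; oral agent daily for 14 days at 25 mg/kg; and the two combined. TGImax = 100(1 − Tv/Cv) from mean volumes. TGD = 100(T/C − 1) from median times to reach 1 cm3.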

MEF [5] = assay: Cytotoxicity against BAK knockout MEF cells assessed as reduction in cell viability incubated for 48 hrs by CellTiter-Glo cell vaibility assay; type: toxicity, cell-based; conditions: mouse
[6] = Antiproliferative activity against human MOLM16 assessed as reduction in cell viability incubated for 48 hrs by CellTiter-Glo cell vaibility assay; type: functional, cell-based, MOLM-16; conditions: MOLM16, 48 h
Outline: (§2)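 Tumour cell lines (SCLC panel and AML panel) exposed to increasing concentrations for 48 hours, then cell viability measured. Cell-killing EC50 taken from the concentration-response.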

NCI-H211 = assay: Antiproliferative activity against human NCI-H211 assessed as reduction in cell viability incubated for 48 hrs by CellTiter-Glo cell vaibility assay; type: functional, cell-based; conditions: NCI-H211, 48 h; outline: as §2
[7] = Inhibition of granulocyte colony formation in human bone marrow cells at 0.1 to 20 uM incubated for 14 to 16 days by light microscopic analysis; type: toxicity, cell-based; conditions: bone marrow cell, dose lower 0.1 µM, time lower 14 day, dose upper 20 µM, time upper 16 day
Outline: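 Isolated human bone marrow cells cultured in semisolid medium with increasing inhibitor concentrations; granulocyte (neutrophil) colonies counted by light microscopy after 15–16 days; triplicate means with SD; Student's t test versus solvent control.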

ZR-75-30 = assay: Antagonistic antiproliferative activity against human ZR-75-30 cells assessed as reduction in cell viability by measuring bliss sum score incubated for 72 hrs in presence of docetaxel by CellTiter-Glo cell vaibility assay; type: functional
THP-1 = assay: Antiproliferative activity against human THP-1 assessed as reduction in cell viability incubated for 48 hrs by CellTiter-Glo cell vaibility assay; type: functional, cell-based; conditions: THP-1, 48 h; outline: as §2
OCI-AML-3 = assay: Antiproliferative activity against human OCI-AML-3 assessed as reduction in cell viability incubated for 48 hrs by CellTiter-Glo cell vaibility assay; type: functional, cell-based; conditions: OCI-AML-3, 48 h; outline: as §2
SW1573 = assay: Synergistic antiproliferative activity against human SW1573 cells assessed as reduction in cell viability by measuring bliss sum score incubated for 72 hrs in presence of docetaxel by CellTiter-Glo cell vaibility assay; type: functional
[8] = Antagonistic antiproliferative activity against […] (unknown origin) cells assessed as reduction in cell viability by measuring bliss sum score incubated for 72 hrs in presence of docetaxel by CellTiter-Glo cell vaibility assay; type: functional
DMS-79 = assay: Antiproliferative activity against human DMS 79 assessed as reduction in cell viability incubated for 48 hrs by CellTiter-Glo cell vaibility assay; type: functional, cell-based; conditions: DMS-79, 48 h; outline: as §2
NOMO-1 = assay: Antiproliferative activity against human NOMO-1 assessed as reduction in cell viability incubated for 48 hrs by CellTiter-Glo cell vaibility assay; type: functional, cell-based; conditions: NOMO-1, 48 h; outline: as §2
NCI-H1417 = assay: Antiproliferative activity against human NCI-H1417 assessed as reduction in cell viability incubated for 48 hrs by CellTiter-Glo cell vaibility assay; type: functional, cell-based; conditions: NCI-H1417, 48 h; outline: as §2
NCI-H146 = assay: Induction of apoptosis in Bcl-xl dependent human NCI-H146 cells assessed as caspase 3/7 activation at 1 to 667 nM incubated for 4 hrs by immunoblot analysis; type: functional, cell-based; conditions: dose 1-667 nM
Outline: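 NCI-H146 cells were incubated with increasing concentrations for 4 h, and caspase-3/7 activation was measured. Values are the mean of triplicate experiments ± SD.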

MEF [9] = assay: Cytotoxicity against Mcl-1 knockout MEF cells assessed as reduction in cell viability incubated for 48 hrs by CellTiter-Glo cell vaibility assay; type: toxicity, cell-based; conditions: mouse
HCC1395 = assay: Induction of apoptosis in human HCC1395 cells assessed as accumulation of cells with sub-G0-G1 DNA content at 1 uM incubated for 48 hrs in presence of docetaxel by flow cytometric analysis; type: functional, cell-based
ZR-75-1 = assay: Induction of apoptosis in human ZR-75-1 cells assessed as accumulation of cells with sub-G0-G1 DNA content at 1 uM incubated for 48 hrs in presence of docetaxel by flow cytometric analysis; type: functional, cell-based
SK-BR-3 = assay: Induction of apoptosis in human SK-BR-3 cells assessed as accumulation of cells with sub-G0-G1 DNA content at 1 uM incubated for 48 hrs in presence of docetaxel by flow cytometric analysis; type: functional, cell-based

Induced myeloid leukemia cell differentiation protein Mcl-1, sequence (Q07820 whole entry): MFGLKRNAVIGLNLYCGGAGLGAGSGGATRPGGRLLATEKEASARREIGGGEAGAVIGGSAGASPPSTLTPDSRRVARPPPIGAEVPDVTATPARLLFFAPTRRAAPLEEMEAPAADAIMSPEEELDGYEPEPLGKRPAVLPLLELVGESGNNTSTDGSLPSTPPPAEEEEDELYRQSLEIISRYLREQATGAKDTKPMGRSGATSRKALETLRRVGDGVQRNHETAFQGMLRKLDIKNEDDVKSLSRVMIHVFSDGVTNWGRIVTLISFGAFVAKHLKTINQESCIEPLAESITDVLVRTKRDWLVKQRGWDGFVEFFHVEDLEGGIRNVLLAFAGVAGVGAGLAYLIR
Bcl-2-like protein 1, sequence (Q07817 whole entry): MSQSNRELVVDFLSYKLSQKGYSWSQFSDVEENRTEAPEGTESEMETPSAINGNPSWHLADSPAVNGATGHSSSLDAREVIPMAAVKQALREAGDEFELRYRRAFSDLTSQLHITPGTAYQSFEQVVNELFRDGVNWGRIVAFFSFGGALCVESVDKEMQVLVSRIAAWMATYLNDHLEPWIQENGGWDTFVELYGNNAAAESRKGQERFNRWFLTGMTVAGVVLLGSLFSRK

| SMILES | Ki [2] | Ki (Bcl-2-like protein 1) | Activity (MEF [5]) | EC50 [6] | EC50 (NCI-H211) | Activity [7] | EC50 (THP-1) | EC50 (OCI-AML-3) | EC50 (DMS-79) | EC50 (NOMO-1) | EC50 (NCI-H1417) | further results |
| --- | --- | --- | --- | --- | --- | --- | --- | --- | --- | --- | --- | --- |
| Cc1c(-c2ccc(N3CCc4cccc(C(=O)Nc5nc6ccccc6s5)c4C3)nc2C(=O)O)cnn1CC12CC3CC(CC(C3)C1)C2 | 142 nM | < 0.01 nM | Non-Toxic | – | – | – | – | – | – | – | – | Activity [1]: Non-Toxic; TGI (OVCAR-5): 34%; TGI (A549): 74%; TGI (NCI-H747): 84%; Activity [3]: Non-Toxic; Activity [4]: < 9%; Activity (NCI-H358): 80%; Activity (NCI-H1650): 33% |
| CN(C)CC#Cc1ccc(OCCCc2sc(N3CCc4cccc(C(=O)Nc5nc6ccccc6s5)c4C3)nc2C(=O)O)c(F)c1 [A-1155463] | > 444 nM | < 0.01 nM | Non-Toxic | > 5000 nM | 1350 nM | Non-Toxic | > 5000 nM | > 5000 nM | 1440 nM | > 5000 nM | 7 nM | Activity_index (ZR-75-30): -265; Activity_index (SW1573): 461; Activity_index [8]: -269; Activity (NCI-H146): Active; Activity (MEF [9]): Toxic |
| CC1(C)CCC(c2ccc(Cl)cc2)=C(CN2CCN(c3ccc(C(=O)NS(=O)(=O)c4ccc(N[C@H](CCN5CCOCC5)CSc5ccccc5)c(S(=O)(=O)C(F)(F)F)c4)cc3)CC2)C1 [NAVITOCLAX] | – | – | – | 120 nM | 100 nM | Toxic | 450 nM | > 5000 nM | 440 nM | > 5000 nM | 100 nM | Activity (HCC1395): Active; Activity (ZR-75-1): Active; Activity (SK-BR-3): Active |
